# Screening results (PubChem BioAssay)
# KCNK9 inh: inhibitors of human KCNK9 two-pore domain potassium channel; actives 1.2% (n = 310,000); HEK293 KCNK9, FluxOR thallium flux fluorescence; hits give low values; B-score at 10 µM; Q9NPC2;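 active = ratio B-score over 3 SD below the library mean, with starting fluorescence within 5 SD of its mean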;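 also: negative B-score means less thallium flux so channel inhibition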
# Target sequence (Q9NPC2 whole entry, looked up, the tested form may be a part): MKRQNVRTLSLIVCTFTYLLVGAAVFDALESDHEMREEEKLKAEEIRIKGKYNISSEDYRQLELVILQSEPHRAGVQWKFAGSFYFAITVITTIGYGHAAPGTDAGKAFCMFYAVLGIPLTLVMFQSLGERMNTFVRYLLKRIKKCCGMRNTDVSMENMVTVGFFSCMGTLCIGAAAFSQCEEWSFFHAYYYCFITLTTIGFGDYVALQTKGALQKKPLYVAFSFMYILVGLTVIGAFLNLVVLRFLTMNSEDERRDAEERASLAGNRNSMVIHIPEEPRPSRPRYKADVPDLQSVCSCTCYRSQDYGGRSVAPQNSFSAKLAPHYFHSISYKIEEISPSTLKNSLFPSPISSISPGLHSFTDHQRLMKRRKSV
# KCNQ1 block: inhibitors of human KCNQ1 potassium channel; P51787; CHO-K1 KCNQ1, FluxOR thallium flux fluorescence; hits give high values; B-score at 10 µM; actives 1.3% (n = 310,000);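 active = compounds whose thallium flux B-score, printed positive for inhibition, exceeds three library SD while starting fluorescence stays within three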;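 also: channel opened by potassium depolarization with thallium stimulus after 20 min compound exposure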
# hERG rescue: compounds protecting human hERG from proarrhythmic drug block | actives 0.51% (n = 310,000) | CHO-hERG, FluxOR thallium flux, dofetilide IC70 present | Q12809 | activation (rescue from dofetilide block), less the hit threshold, % at 10 µM;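 active = activation above the mean of controls blocked by dofetilide plus 5 SD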;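 also: thallium influx through hERG after potassium depolarization seen as dye fluorescence rise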
# Kir21 block: Kir2.1 (mouse) channel inhibition. P35561. HEK293-Kir2.1, FluxOR thallium flux fluorescence; hits give low values. B-score at 10 µM. actives 0.85% (n = 310,000). AID 1672;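 active = fluorescence ratio B-score at or below minus 3 SD of library scores, with starting-brightness B-score within 2 SD, cut at about -4.2 in these data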;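 also: channel flux triggered by added potassium and thallium sulfate stimulus; B-score of peak minus minimum fluorescence over baseline after thallium stimulus; more negative B-score means stronger Kir2.1 block with less thallium influx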
# KCNK3 block: human KCNK3 channel inhibition, primary screen; actives 0.84% (n = 340,000); O14649; CHO-KCNK3 thallium flux, FluxOR fluorescence; hits give low values; B-score at 10 µM;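 active = B-score under library mean minus 4 SD, starting fluorescence ratio at most library mean plus 5 SD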;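 also: more negative B-score means stronger inhibition of thallium flux through KCNK3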
# KCNQ1 act: potentiates or activates the human KCNQ1 potassium channel. P51787. CHO-K1 KCNQ1, thallium flux FluxOR fluorescence; hits give high values. B-score at 10 µM. actives 0.35% (n = 310,000);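 active = fluorescence ratio B-score, a plate-corrected score, at least three library SD, with initial intensity B-score within 5 SD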
#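 System: Stable KCNQ1 CHO-K1 line | Incubation: 90 min dye loading and 20 min compound exposure, both at room temperature | Measure: Ratio B score | Medium: Assay buffer for compound exposure, DMSO matched across wells | Compound dosing: Single-concentration screen | Probe or stimulus: K+/Tl+ depolarizing stimulus | Measured by: Kinetic FluxOR fluorescence, 10 s baseline plus 110 s post-stimulus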
# KCNK9 block conf: confirmation of human KCNK9 potassium channel inhibitors. HEK293 KCNK9 cells, FluxOR thallium flux fluorescence. inhibition, % at 10 µM. shares compounds with KCNK9 inh. AID 492992. actives 43% (n = 4,900);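 active = thallium signal inhibited by more than 5 SD of the compound-free buffer control wells, on both duplicate plates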;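 also: 0% = assay buffer control wells without compound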
# Kir2-1 spec: mouse Kir2.1 off-target activity of KCNK9 modulators; shares compounds with KCNK9 inh; Kir2.1 cells, FluxOR thallium flux fluorescence; inhibition, % at 10 µM; actives 4% (n = 4,900);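 active = thallium signal drop more than 5 SD beyond the mean of the no-compound control wells, seen in both duplicate plates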;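 also: signal is fluorescence rise after thallium addition divided by baseline fluorescence; plate controls were assay buffer only for no effect and full block by chlorpromazine control for full effect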
# KCNK9 uninduced: non-induced cell nonspecific activity of KCNK9 modulators | shares compounds with KCNK9 inh | non-induced KCNK9-HEK293, FluxOR thallium flux | inhibition, % at 10 µM | actives 40% (n = 4,900) | AID 492997;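 active = thallium signal drop beyond 5 SD of the untreated control mean, on both duplicate plates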;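 also: plate controls were buffer only IC0 wells for no effect and SID17386958 at its maximal inhibitory level for full effect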
# Numbers without * were called inactive; i = inactive; / = no result shown. An excerpt weighted towards active compounds, which were near 3.7% of everything screened.
SMILES,KCNK9 inh,KCNQ1 block,hERG rescue,Kir21 block,KCNK3 block,KCNQ1 act,KCNK9 block conf,Kir2-1 spec,KCNK9 uninduced
Cc1ccc(CN2CCN(C(=O)c3ccncc3)CC2)cc1,i,i,-5.5,0.7,i,i,/,/,/
COc1cccc(OCc2cc(C(=O)N3CCN(C)C(c4ccccc4)C3)no2)c1 (centres undefined),i,i,-12.0,-1.8,i,i,i,i,i
Oc1ccc(Br)cc1-c1nc2cnccn2c1NC1CCCCC1,-9.42*,i,-14.3,-0.49,i,i,i,i,30.5%*
Cc1cc(Cl)ccc1C(=O)C1CCCN(C(=O)c2n[nH]c3c2CCCC3)C1 (centres undefined),i,i,-3.9,-3.22,i,i,i,i,i
CCCCCn1c(=O)c(C(=O)c2ccccc2)nc2ccccc21,-14.6*,i,-11.7,-1.06,i,i,45.5%*,i,30.5%*
CCOC(=O)c1cc2ccc3ccccc3c2oc1=O,i,i,-5.9,0.01,i,i,/,/,/
CC12CC3(C)CC(C)(C1)CC(C(=O)NC(=S)NC(C)(C)C)(C2)C3,i,i,-8.3,-1.56,i,i,i,i,i
CCN1CCCc2cc(CN(CCN3CCOCC3)C(=O)Nc3ccc(C)c(C)c3)ccc21,i,i,-12.0,-0.16,i,i,i,i,i
Cc1nc(NCC2CCCO2)c2oc3ccccc3c2n1 (centres undefined),i,i,-14.3,1.93,i,i,/,/,/
NNC(=O)C(=O)/C=C1\NC2(CCCC2)Cc2ccccc21,i,i,-7.8,-0.25,i,i,/,/,/
O=c1oc2ccccc2cc1-c1csc(NN=C2CCCCC2)n1,i,i,-7.4,0.09,i,i,i,i,i
Cc1ccc(Nc2nc(CSc3nnc(-c4cccnc4)n3-c3ccccc3C)cs2)cc1,-9.92*,i,-13.8,1.21,i,i,i,i,i
CC1=NN(c2ccccc2)C(=O)/C1=C\C=C1\N(C)c2ccccc2C1(C)C,-9.13*,i,-11.1,0.49,i,i,i,i,i
COc1ccc(C)cc1S(=O)(=O)NCC(c1ccc2c(c1)OCO2)N1CCOCC1 (centres undefined),i,i,-15.4,0.04,i,i,/,/,/
O=C(c1ccc(F)cc1)N1CCN(c2cc(N3CCCCC3)c(F)cc2[N+](=O)[O-])CC1,i,i,-7.6,-0.49,i,i,i,i,i
O=C(c1ccc2c(c1)OCO2)C1CCCN(C(=O)c2cnn(Cc3ccccc3)c2)C1 (centres undefined),i,i,-13.5,-0.76,i,i,i,i,i
CSc1ccccc1C(=O)N1CCCC(CCC(=O)NCc2ccc(F)c(F)c2)C1 (centres undefined),i,i,-6.8,-0.42,i,i,/,/,/
CC(C)C(OC(=O)C1=Cc2ccccc2OC1)C(=O)NCC1CCCO1 (centres undefined),/,/,/,/,i,/,/,/,/
CCOc1ccc(NC(=O)CN(C)C(=O)C2CCCO2)cc1OCC (centres undefined),/,/,/,/,i,/,/,/,/
CC(=O)Oc1cc(C)cc2oc(=O)cc(-c3ccccc3)c12,i,i,-7.3,0,i,i,/,/,/
Cc1cc(C)c(S(=O)(=O)c2ccccc2)c(OC(=O)c2c(Cl)cc(Cl)cc2Cl)n1,-10.4*,i,-6.9,0.88,i,i,52.0%*,i,32.5%*
